# What was measured:
# [1] = biological target: T1, Receptor tyrosine-protein kinase erbB-4 (Homo sapiens, UniProt Q15303); assay: Inhibition of ERBB4 relative to control
# [2] = biological target: Tyrosine-protein kinase Lyn (Homo sapiens, UniProt P07948); assay: Inhibition of LYN-A expressed in Sf9 cells after 60 mins by TR-FRET Assay
# [3] = biological target: T2, Aryl hydrocarbon receptor (Mus musculus, UniProt P30561); assay: Agonist activity at Ah receptor in genetically engineered mouse cells expressing firefly luciferase gene by CALUX transactivational assay; assay type: functional
# T2 sequence (P30561 whole entry): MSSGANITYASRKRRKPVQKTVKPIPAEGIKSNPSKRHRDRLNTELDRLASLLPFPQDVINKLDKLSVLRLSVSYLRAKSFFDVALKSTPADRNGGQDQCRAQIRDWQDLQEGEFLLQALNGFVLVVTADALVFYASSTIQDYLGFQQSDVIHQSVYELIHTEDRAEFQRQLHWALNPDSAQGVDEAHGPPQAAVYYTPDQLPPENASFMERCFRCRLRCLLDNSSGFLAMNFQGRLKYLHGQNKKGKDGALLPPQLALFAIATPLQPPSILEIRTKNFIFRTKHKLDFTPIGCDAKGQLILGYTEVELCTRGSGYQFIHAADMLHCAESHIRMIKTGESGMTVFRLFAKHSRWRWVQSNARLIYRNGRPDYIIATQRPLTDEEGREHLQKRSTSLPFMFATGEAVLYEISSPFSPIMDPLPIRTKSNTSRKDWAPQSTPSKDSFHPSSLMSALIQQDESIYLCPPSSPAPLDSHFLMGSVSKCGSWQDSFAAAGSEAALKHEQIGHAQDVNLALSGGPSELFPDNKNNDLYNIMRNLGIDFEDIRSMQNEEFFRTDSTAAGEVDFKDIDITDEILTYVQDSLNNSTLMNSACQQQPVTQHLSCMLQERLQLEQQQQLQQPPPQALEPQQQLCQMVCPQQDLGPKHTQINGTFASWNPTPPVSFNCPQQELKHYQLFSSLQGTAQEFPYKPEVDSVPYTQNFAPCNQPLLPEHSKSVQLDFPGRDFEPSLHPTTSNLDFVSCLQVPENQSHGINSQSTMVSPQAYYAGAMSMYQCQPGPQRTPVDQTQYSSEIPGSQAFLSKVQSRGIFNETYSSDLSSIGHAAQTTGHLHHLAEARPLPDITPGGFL
# [4] = biological target: T3, Tyrosine-protein kinase Lck (Homo sapiens, UniProt P06239); assay: Inhibition of C-terminal His6-tagged human full-length LCK expressed in Sf9 cells after 60 mins by TR-FRET Assay
# [5] = biological target: T4, Tyrosine-protein kinase BTK (Homo sapiens, UniProt Q06187); assay: Inhibition of BTK autophosphorylation at PY223 in human Ramos B cells after 20 mins by Western blot analysis; assay type: cell-based
# [6] = AUC (0 to infinity) in mouse at 2 mg/kg, iv; assay type: ADME, organism-based; parameters: time infinity, dose 2 mg/kg, route intravenous; conditions: plasma
# [7] = Half life in mouse at 10 mg/kg, po; assay type: ADME, organism-based; parameters: dose 10 mg/kg, route oral; conditions: in vivo
# [8] = Oral bioavailability in mouse at 10 mg/kg; assay type: ADME, organism-based; conditions: in vivo
# Summary of the method: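 Mouse pharmacokinetics from single dosing at 2 mg/kg iv and 10 mg/kg po. The study derived AUC, T1/2, clearance, Vss, Tmax, Cmax and oral bioavailability (%F) from the paired iv and po arms.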
# [9] = biological target: Tyrosine-protein kinase ABL1 (Homo sapiens, UniProt P00519); assay: Inhibition of Abl1 relative to control
# [10] = biological target: Tyrosine-protein kinase ABL2 (Homo sapiens) (UniProt P42684); assay: Inhibition of ABL2 relative to control; conditions: concentration not given here
# [11] = biological target: Tyrosine-protein kinase Blk (Homo sapiens, UniProt P51451); assay: Inhibition of BLK relative to control
# [12] = biological target: Serine/threonine-protein kinase B-raf (Homo sapiens) (UniProt P15056); assay: Inhibition of B-Raf relative to control; conditions: concentration not given here
# [13] = biological target: T4, Tyrosine-protein kinase BTK; assay: Inhibition of BTK relative to control
# [14] = biological target: Ephrin type-A receptor 8 (Homo sapiens) (UniProt P29322); assay: (§1) Inhibition of EPHA8 relative to control; conditions: concentration not given here
# [15] = biological target: Ephrin type-A receptor 8 (Homo sapiens, UniProt P29322); assay: as §1
# [16] = biological target: T1, Receptor tyrosine-protein kinase erbB-4; assay: Inhibition of HER4 relative to control; conditions: concentration not given here
# [17] = biological target: Tyrosine-protein kinase Fgr (Homo sapiens) (UniProt P09769); assay: Inhibition of FGR relative to control; conditions: concentration not given here
# [18] = biological target: Receptor-type tyrosine-protein kinase FLT3 (Homo sapiens) (UniProt P36888); assay: Inhibition of FLT3 relative to control; conditions: concentration not given here
# [19] = biological target: Tyrosine-protein kinase Fyn (Homo sapiens, UniProt P06241); assay: Inhibition of FYN relative to control
# [20] = biological target: Interleukin-1 receptor-associated kinase 4 (Homo sapiens) (UniProt Q9NWZ3); assay: Inhibition of IRAK4 relative to control; conditions: concentration not given here
# [21] = biological target: Vascular endothelial growth factor receptor 2 (Homo sapiens) (UniProt P35968); assay: Inhibition of KDR relative to control; conditions: concentration not given here
# [22] = biological target: T3, Tyrosine-protein kinase Lck; assay: Inhibition of LCK relative to control; conditions: concentration not given here
# Target sequence in this assay (P06239 2-509 limits assumed): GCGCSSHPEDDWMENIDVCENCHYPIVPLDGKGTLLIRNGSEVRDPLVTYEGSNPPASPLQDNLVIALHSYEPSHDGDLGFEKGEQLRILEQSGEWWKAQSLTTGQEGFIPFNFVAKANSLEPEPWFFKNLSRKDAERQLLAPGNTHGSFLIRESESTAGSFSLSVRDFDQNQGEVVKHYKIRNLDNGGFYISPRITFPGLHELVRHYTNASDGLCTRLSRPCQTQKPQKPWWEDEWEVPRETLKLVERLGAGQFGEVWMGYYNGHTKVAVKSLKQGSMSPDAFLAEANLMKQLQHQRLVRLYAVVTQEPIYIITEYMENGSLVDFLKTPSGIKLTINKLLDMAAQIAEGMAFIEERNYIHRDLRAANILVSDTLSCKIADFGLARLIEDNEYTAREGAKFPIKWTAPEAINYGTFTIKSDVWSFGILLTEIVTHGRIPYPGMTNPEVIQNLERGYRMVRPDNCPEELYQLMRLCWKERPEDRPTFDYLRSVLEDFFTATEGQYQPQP
# [23] = biological target: Mitogen-activated protein kinase 14 (Homo sapiens) (UniProt Q16539); assay: Inhibition of MAPK14 relative to control; conditions: concentration not given here
# [24] = biological target: Mitogen-activated protein kinase 3 (Homo sapiens) (UniProt P27361); assay: Inhibition of MAPK3 relative to control; conditions: concentration not given here
# [25] = biological target: Mitogen-activated protein kinase 8 (Homo sapiens) (UniProt P45983); assay: Inhibition of MAPK8 relative to control; conditions: concentration not given here
# [26] = biological target: Mitogen-activated protein kinase 9 (Homo sapiens) (UniProt P45984); assay: Inhibition of JNK2 relative to control; conditions: concentration not given here
# [27] = biological target: Serine/threonine-protein kinase MARK1 (Homo sapiens) (UniProt Q9P0L2); assay: Inhibition of MARK1 relative to control; conditions: concentration not given here
# [28] = biological target: Tyrosine-protein kinase Mer (Homo sapiens) (UniProt Q12866); assay: Inhibition of MERTK relative to control; conditions: concentration not given here
# [29] = biological target: 3-phosphoinositide-dependent protein kinase 1 (Homo sapiens) (UniProt O15530); assay: Inhibition of PDK1 relative to control; conditions: concentration not given here
# [30] = biological target: Phosphatidylinositol 4-phosphate 3-kinase C2 domain-containing subunit alpha (Homo sapiens) (UniProt O00443); assay: Inhibition of PI3K-C2 alpha relative to control; conditions: concentration not given here
# [31] = biological target: Serine/threonine-protein kinase PLK1 (Homo sapiens) (UniProt P53350); assay: Inhibition of PLK1 relative to control; conditions: concentration not given here
# [32] = biological target: cAMP-dependent protein kinase catalytic subunit alpha (Homo sapiens) (UniProt P17612); assay: Inhibition of PRKACA relative to control; conditions: concentration not given here
# [33] = biological target: Focal adhesion kinase 1 (Homo sapiens) (UniProt Q05397); assay: Inhibition of PTK2 relative to control; conditions: concentration not given here
# [34] = biological target: RAF proto-oncogene serine/threonine-protein kinase (Homo sapiens) (UniProt P04049); assay: Inhibition of RAF1 relative to control; conditions: concentration not given here
# [35] = biological target: Proto-oncogene tyrosine-protein kinase receptor Ret (Homo sapiens) (UniProt P07949); assay: Inhibition of RET relative to control; conditions: concentration not given here
# [36] = biological target: Angiopoietin-1 receptor (Homo sapiens) (UniProt Q02763); assay: Inhibition of TEK relative to control; conditions: concentration not given here
# T4 sequence (Q06187 whole entry): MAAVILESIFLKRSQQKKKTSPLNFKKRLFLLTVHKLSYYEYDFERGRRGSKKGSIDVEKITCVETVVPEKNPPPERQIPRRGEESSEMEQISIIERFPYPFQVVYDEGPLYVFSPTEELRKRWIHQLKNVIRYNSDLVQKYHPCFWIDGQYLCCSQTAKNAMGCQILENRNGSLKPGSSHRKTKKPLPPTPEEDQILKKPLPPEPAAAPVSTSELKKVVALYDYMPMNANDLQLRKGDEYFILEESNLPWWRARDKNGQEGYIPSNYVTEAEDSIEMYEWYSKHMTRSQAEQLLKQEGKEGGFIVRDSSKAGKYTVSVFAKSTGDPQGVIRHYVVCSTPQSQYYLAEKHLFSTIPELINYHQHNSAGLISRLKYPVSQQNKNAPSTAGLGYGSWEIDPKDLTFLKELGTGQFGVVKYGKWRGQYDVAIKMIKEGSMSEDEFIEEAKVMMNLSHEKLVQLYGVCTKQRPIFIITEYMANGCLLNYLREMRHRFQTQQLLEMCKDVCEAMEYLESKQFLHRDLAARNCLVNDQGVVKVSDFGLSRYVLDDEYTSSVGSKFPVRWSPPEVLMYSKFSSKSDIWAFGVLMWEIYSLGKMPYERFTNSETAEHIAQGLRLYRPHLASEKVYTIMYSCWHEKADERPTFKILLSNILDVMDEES
# T1 sequence (Q15303 whole entry): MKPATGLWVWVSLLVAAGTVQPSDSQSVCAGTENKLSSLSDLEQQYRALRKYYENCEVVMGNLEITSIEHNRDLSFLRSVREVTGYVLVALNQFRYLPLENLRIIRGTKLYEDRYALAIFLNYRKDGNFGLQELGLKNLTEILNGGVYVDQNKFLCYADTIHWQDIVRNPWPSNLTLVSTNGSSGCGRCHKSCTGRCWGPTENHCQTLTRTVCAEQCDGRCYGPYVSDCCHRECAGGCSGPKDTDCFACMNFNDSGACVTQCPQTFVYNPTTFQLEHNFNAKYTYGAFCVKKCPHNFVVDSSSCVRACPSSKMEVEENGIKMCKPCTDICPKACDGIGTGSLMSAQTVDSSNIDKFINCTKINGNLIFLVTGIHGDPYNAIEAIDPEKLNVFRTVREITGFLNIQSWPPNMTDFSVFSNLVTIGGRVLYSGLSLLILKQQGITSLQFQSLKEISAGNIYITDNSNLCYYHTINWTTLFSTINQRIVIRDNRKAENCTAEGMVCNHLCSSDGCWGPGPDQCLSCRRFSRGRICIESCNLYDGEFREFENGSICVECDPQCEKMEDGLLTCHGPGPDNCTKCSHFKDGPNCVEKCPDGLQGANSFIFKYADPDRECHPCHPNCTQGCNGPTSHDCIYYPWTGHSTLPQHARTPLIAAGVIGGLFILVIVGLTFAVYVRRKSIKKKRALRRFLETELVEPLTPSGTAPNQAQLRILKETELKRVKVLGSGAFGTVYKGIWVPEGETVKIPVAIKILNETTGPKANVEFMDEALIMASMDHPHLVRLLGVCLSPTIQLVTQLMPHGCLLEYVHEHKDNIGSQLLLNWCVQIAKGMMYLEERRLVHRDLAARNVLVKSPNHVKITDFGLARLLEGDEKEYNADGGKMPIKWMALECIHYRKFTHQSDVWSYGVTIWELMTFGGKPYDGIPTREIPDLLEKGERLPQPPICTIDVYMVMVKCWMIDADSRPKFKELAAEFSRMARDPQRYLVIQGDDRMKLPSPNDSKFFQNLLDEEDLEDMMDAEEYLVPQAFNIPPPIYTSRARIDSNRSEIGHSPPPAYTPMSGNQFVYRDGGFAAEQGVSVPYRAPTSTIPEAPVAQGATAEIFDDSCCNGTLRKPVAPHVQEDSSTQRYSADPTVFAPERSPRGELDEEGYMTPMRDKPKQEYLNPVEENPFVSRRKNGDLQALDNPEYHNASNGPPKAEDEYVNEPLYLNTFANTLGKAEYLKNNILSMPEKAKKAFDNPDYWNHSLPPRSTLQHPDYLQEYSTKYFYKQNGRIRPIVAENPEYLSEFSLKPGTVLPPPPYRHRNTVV
# Proto-oncogene tyrosine-protein kinase receptor Ret (Homo sapiens), sequence (P07949 whole entry): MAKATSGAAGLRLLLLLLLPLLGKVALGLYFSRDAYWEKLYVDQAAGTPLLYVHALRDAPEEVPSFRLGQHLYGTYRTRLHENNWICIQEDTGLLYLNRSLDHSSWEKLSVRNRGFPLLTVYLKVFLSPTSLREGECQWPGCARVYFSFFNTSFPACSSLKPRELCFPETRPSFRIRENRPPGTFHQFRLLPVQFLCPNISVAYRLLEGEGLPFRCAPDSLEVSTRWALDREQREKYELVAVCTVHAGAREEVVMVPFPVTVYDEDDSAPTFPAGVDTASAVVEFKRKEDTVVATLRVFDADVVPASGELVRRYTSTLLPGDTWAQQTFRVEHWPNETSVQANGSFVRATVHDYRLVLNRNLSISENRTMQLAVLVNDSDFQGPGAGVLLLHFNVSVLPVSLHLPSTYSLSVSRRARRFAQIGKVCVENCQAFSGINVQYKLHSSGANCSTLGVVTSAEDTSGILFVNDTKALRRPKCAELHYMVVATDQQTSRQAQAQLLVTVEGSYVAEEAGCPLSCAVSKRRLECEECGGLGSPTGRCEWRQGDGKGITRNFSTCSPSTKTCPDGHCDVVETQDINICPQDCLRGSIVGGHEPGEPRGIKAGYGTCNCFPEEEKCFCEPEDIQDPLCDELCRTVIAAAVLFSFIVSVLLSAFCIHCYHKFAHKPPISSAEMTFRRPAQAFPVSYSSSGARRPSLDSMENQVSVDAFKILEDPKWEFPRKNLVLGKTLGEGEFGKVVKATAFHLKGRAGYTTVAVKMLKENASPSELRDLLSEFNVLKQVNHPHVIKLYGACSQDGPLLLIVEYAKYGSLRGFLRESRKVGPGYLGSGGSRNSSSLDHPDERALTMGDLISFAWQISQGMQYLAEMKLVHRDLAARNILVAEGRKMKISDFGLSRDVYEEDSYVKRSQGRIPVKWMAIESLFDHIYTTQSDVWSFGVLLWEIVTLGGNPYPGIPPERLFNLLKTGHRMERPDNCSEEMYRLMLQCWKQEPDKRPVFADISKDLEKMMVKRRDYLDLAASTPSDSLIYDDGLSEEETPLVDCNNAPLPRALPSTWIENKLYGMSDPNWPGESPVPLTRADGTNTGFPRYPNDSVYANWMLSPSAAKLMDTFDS
# Serine/threonine-protein kinase MARK1 (Homo sapiens), sequence (Q9P0L2 whole entry, looked up): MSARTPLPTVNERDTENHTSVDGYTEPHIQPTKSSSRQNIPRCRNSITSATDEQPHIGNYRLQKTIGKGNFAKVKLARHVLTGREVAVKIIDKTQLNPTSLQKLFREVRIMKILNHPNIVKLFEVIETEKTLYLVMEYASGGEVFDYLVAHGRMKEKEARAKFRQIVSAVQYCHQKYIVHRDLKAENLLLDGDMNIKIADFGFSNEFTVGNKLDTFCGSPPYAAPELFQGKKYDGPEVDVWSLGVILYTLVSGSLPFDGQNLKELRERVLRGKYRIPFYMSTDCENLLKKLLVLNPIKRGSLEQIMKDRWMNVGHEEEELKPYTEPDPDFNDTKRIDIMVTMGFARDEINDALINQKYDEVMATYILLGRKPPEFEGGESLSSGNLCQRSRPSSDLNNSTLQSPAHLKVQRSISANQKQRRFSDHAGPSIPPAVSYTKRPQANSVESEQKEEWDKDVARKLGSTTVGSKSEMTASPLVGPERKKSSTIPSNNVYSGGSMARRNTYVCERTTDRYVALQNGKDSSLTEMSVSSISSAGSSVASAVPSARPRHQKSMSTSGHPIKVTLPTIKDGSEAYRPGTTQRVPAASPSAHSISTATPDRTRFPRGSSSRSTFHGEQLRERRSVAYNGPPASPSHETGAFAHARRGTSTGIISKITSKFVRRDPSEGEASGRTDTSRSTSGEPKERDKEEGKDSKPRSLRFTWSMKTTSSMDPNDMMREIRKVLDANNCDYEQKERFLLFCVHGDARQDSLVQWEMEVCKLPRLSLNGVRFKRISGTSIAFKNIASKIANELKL
# Mitogen-activated protein kinase 8 (Homo sapiens), sequence (P45983 whole entry): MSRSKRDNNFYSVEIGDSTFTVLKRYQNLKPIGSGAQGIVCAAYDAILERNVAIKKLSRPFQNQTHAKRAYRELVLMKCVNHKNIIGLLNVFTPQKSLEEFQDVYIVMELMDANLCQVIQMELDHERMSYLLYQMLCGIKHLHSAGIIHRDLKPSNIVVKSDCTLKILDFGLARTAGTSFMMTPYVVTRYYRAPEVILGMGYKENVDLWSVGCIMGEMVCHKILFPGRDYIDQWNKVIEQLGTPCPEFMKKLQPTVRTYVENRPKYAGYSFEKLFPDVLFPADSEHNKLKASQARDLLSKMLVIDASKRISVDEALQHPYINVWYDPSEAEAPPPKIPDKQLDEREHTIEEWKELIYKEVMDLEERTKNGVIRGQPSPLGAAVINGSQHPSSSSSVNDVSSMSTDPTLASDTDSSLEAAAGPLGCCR
structure (smiles),measurement,setting,value
Cc1ccccc1Nc1nc2cc(F)c(N(C)C(=O)/C=C/CN(C)C)cc2n2cncc12,IC50,[1],43.7 nM
same,IC50,[2],624 nM
same,EC50,[3],> 10000 nM
same,IC50,[4],772 nM
same,IC50,[5],48 nM
same,AUC(0-inf),[6],510 ng·h/mL
same,half-life,[7],2 h
same,bioavailability,[8],34%
same,IC50,[9],109 nM
same,inhibition,[10],65%
same,IC50,[11],16 nM
same,inhibition,[11]; concentration not given here,109%
same,inhibition,[12],19%
same,IC50,[13],3.31 nM
same,inhibition,[14],54%
same,IC50,[15],434 nM
same,inhibition,[16],101%
same,inhibition,[17],15%
same,inhibition,[18],-8%
same,IC50,[19],892 nM
same,inhibition,[19]; concentration not given here,40%
same,inhibition,[20],10%
same,inhibition,[21],7%
same,inhibition,[22],25%
same,inhibition,[23],6%
same,inhibition,[24],1%
same,inhibition,[25],-3%
same,inhibition,[26],18%
same,inhibition,[27],8%
same,inhibition,[28],4%
same,inhibition,[29],7%
same,inhibition,[30],0%
same,inhibition,[31],4%
same,inhibition,[32],11%
same,inhibition,[33],-2%
same,inhibition,[34],9%
same,inhibition,[35],6%
same,inhibition,[36],13%
